Data set [1] can be described thus: Hydrolytic solution stability in pH 7.4 aqueous phosphate buffer at 70 degC by HPLC-UV method. Type of data set: physicochemical. In a few lines:
(§1)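 Compound held in aqueous phosphate buffer, pH 7.4, at 37 °C or 70 °C. Hydrolytic stability is reported as half-life in hours.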

The test system of data set [2] is Klebsiella pneumoniae. The data set is described as follows: Inhibition of Klebsiella pneumoniae CTX-M-15 pre-incubated with enzyme for 5 mins before nitrocefin substrate addition by colorimetric assay.
Data set [3] in a line: Inhibition of Enterobacter cloacae KPC-2 pre-incubated with enzyme for 5 mins before nitrocefin substrate addition by colorimetric assay.
A short description of data set [4]: Inhibition of Pseudomonas aeruginosa AmpC pre-incubated with enzyme for 5 mins before nitrocefin substrate addition by colorimetric assay.
Data set [5] concerns Klebsiella pneumoniae. The data set is described as follows: Inhibition of Klebsiella pneumoniae OXA-48 pre-incubated with enzyme for 5 mins before nitrocefin substrate addition by colorimetric assay.
Data set [6] in a line: Hydrolytic solution stability in pH 7.4 aqueous phosphate buffer at 37 degC by HPLC-UV method. Type of data set: physicochemical. The essentials:
as §1

Where only a bound is given, the exact number is not on record here.

`NC(=O)[C@@H]1[C@H]2C[C@H]2[C@@H]2CN1C(=O)N2OS(=O)(=O)[O-].[Na+]`: the half-life (usually the time in which the quantity being followed falls by half) in data set [1] was greater than 264 h. The IC50 (commonly the midpoint of a concentration-inhibition curve) is 0.48 µM with Klebsiella pneumoniae [2], 6.7 µM in data set [3], 2 µM in data set [4] and 28 µM in the data set with Klebsiella pneumoniae [5].

For the molecule `NC(=O)[C@@H]1[C@@H]2C[C@@H]2[C@@H]2CN1C(=O)N2OS(=O)(=O)[O-].[Na+]`, the half-life in data set [6] was 112 h; in data set [1], 8.2 h. The half-maximal inhibitory concentration (IC50) with Klebsiella pneumoniae [2] turned out to be 0.14 µM; in data set [3] it was 0.85 µM; in data set [4], 4.5 µM; in the data set on Klebsiella pneumoniae [5], 1.3 µM.

In data set [1], `C[C@]1(Cn2ccnn2)[C@H](C(=O)O)N2C(=O)C[C@H]2S1(=O)=O` [TAZOBACTAM] gave a half-life of 7.7 h. In addition, the IC50 in the data set on Klebsiella pneumoniae [2] is less than 0.007 µM; in data set [3] it was 39 µM; in data set [4], 3.4 µM; in the data set on Klebsiella pneumoniae [5] it was 3.6 µM.

The values are drawn from ChEMBL document CHEMBL3352796, “Enantioselective Synthesis and Profiling of Two Novel Diazabicyclooctanone β-Lactamase Inhibitors” (ACS Med Chem Lett, 2014).
